Source: ChEMBL document CHEMBL3763088, “Design, synthesis, and biological evaluation of water-soluble amino acid prodrug conjugates derived from combretastatin, dihydronaphthalene, and benzosuberene-based parent vascular disrupting agents” (Bioorg Med Chem, 2016)
Several values for one entry are separate records, joined by “and”; a condition that tells them apart may be missing. Identical values can stand only once. Activity calls are given as the source filed them. The calls are words filed in the database; no cut-off is given here.

What was measured:
[1] = Cytotoxicity against human SKOV3 cells assessed as growth inhibition after 48 hrs by SRB assay; format: functional, SK-OV-3
Method in brief: (§1)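 Cells kept at 37 °C, 5% CO2, up to passage 15. Plated at 7500 cells/well in DMEM with 5% FBS and 1% gentamycin, grown 24 h, then given 10-fold serial dilutions for 48 h. Fixed with 10% TCA (final), SRB-stained, read at 540 nm, normalized at 630 nm. GI50 is the concentration halving net protein staining versus controls, taken from optical density data.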

Leucine aminopeptidase [2] = target: T1, Leucine aminopeptidase (Sus scrofa, UniProt Q29571); test: Prodrug conversion assessed as porcine leucine aminopeptidase-mediated compound cleavage after 24 hrs using 3.6 units of enzyme by HPLC analysis; format: ADME; details: pig
T1 sequence (Q29571 whole entry): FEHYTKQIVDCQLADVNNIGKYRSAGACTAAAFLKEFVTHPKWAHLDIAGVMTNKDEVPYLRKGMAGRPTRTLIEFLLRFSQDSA
Method in brief: (§2)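 Porcine kidney microsomal LAP; units defined with 24 mM L-leucine p-nitroanilide in 50 mM sodium phosphate pH 7.2 at 37 °C. Enzyme preincubated in the same buffer at 37 °C, then substrate added. Aliquots were quenched with acetonitrile on ice, centrifuged and run on C18 HPLC (acetonitrile/water, 0.05% TFA, 1.0 mL/min, 22 °C, diode-array UV). Cleavage % from the parent/prodrug peak-area ratio; amounts from calibration curves.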

Leucine aminopeptidase [3] = target: T1, Leucine aminopeptidase; test: Prodrug conversion assessed as porcine leucine aminopeptidase-mediated compound cleavage by HPLC analysis; format: ADME; details: pig; method in brief: as §2
NCI-H460 [4] = test: Cytotoxicity against human NCI-H460 cells assessed as growth inhibition after 48 hrs by SRB assay; format: functional; method in brief: as §1
[5] = Cytotoxicity against human DU145 cells assessed as growth inhibition after 48 hrs by SRB assay; format: functional, DU-145; method in brief: as §1
Tubulin = Tubulin (Bos taurus, UniProt Q6B856+Q862L2+Q862F3); test: Inhibition of bovine brain tubulin polymerization preincubated for 15 mins by spectrophotometric analysis
Method in brief: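 Purified bovine brain tubulin, 1.0 mg/mL (10 μM), in 0.8 M monosodium glutamate pH 6.6 with 4% DMSO and varied compound. Temperature jumped from 0 to 30 °C; turbidity at 350 nm followed for 20 min.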

MDA-MB-231 [6] = test: Induction of tumor-specific vascular damage in luciferase expressing human MDA-MB-231 cells xenografted in SCID mouse assessed as reduction in light emission at 80 mg/kg at 2 hrs post dose by bioluminescence imaging assay relative to control; format: functional; details: MDA-MB-231, 2 h
MDA-MB-231 [7] = test: Induction of tumor-specific vascular damage in luciferase expressing human MDA-MB-231 cells xenografted in SCID mouse assessed as reduction in light emission at 80 mg/kg at 4 hrs post dose by bioluminescence imaging assay (reference value: 22%); format: functional; details: MDA-MB-231, 4 h
MDA-MB-231 [8] = test: Induction of tumor-specific vascular damage in luciferase expressing human MDA-MB-231 cells xenografted in SCID mouse assessed as reduction in light emission at 80 mg/kg at 24 hrs post dose by bioluminescence imaging assay (reference value: 24%); format: functional; details: MDA-MB-231, 24 h
[9] = Cytotoxicity against human SKOV3 cells assessed as growth inhibition using compound dissolved in DMSO after 48 hrs by SRB assay; format: functional; details: SK-OV-3, 48 h; method in brief: as §1
NCI-H460 [10] = test: Cytotoxicity against human NCI-H460 cells assessed as growth inhibition using compound dissolved in DMSO after 48 hrs by SRB assay; format: functional; details: NCI-H460, 48 h; method in brief: as §1
[11] = Cytotoxicity against human DU145 cells assessed as growth inhibition using compound dissolved in DMSO after 48 hrs by SRB assay; format: functional; details: DU-145, 48 h; method in brief: as §1
[12] = Cytotoxicity against human SKOV3 cells assessed as growth inhibition using compound dissolved in water after 48 hrs by SRB assay; format: functional; details: SK-OV-3, 48 h; method in brief: as §1
NCI-H460 [13] = test: Cytotoxicity against human NCI-H460 cells assessed as growth inhibition using compound dissolved in water after 48 hrs by SRB assay; format: functional; details: NCI-H460, 48 h; method in brief: as §1
[14] = Cytotoxicity against human DU145 cells assessed as growth inhibition using compound dissolved in water after 48 hrs by SRB assay; format: functional; details: DU-145, 48 h; method in brief: as §1
Leucine aminopeptidase [15] = target: T1, Leucine aminopeptidase; test: Activity at porcine leucine aminopeptidase by HPLC analysis; format: ADME; details: pig; method in brief: as §2
Tubulin (Bos taurus) [16] = target: T2, Tubulin (Bos taurus) (UniProt Q6B856+Q862L2+Q862F3); test: Displacement of [3H]colchicine from bovine brain tubulin at 5 uM after 10 mins by scintillation counting analysis
Method in brief: (§3)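 1.0 μM tubulin with 5.0 μM [3H]colchicine and inhibitor at 1.0 or 5.0 μM. Buffer: 5% DMSO, 1.0 M monosodium glutamate pH 6.6, 0.5 mg/mL BSA, 0.1 M glucose-1-phosphate, 1.0 mM MgCl2, 1.0 mM GTP. Incubated 10 min at 37 °C, stopped with ice-cold water, collected on DEAE-cellulose filters and scintillation counted. Corrected for filter binding without tubulin; % inhibition against no-inhibitor controls.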

Tubulin (Bos taurus) [17] = target: T2, Tubulin (Bos taurus); test: Displacement of [3H]colchicine from bovine brain tubulin at 1 uM after 10 mins by scintillation counting analysis; method in brief: as §3
HUVEC = test: Antivascular activity in HUVEC cells assessed as disruption of capillary-like network of tubules formation at 0.1 uM by matrigel assay; format: functional, cell-based; details: Homo sapiens
Method in brief: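 HUVECs (124,000 per well in M200 with growth factors) plated on Matrigel (9.5 mg/mL) that had been set for 60 min at 37 °C. Cells incubated 16 h at 37 °C to form tubule networks. Then treated at 0.01, 0.1 or 1.0 μM and photographed, 9 fields/well with 40x objective.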

[18] = Retention time of the compound by HPLC analysis; format: physicochemical
Method in brief: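 Reversed-phase C18 HPLC (4.6 × 150 mm, 5 μm) at 25 °C with diode-array detection at 190–400 nm. Acetonitrile against water or 0.1% TFA/water. Gradient 10% to 100% acetonitrile over 40 min, or in method C 10% acetonitrile for 5 min then to 100% over 5–25 min, at 1.0 mL/min.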

Compound	GI50 [1] [nM]	Drug metabolism (Leucine aminopeptidase [3])	GI50 (NCI-H460 [4]) [nM]	GI50 [5] [nM]	GI50 (NCI-H460 [4]; Homo sapiens, NCI-H460, 48 h) [nM]	GI50 ([5]; Homo sapiens, DU-145, 48 h) [nM]	GI50 ([1]; Homo sapiens, SK-OV-3, 48 h) [nM]	also measured
COc1ccc2c(c1NC(=O)[C@@H](N)CO)CCCC=C2c1cc(OC)c(OC)c(OC)c1.Cl	47000	< 10%						Drug metabolism (Leucine aminopeptidase [2]): < 10%
COc1ccc(/C=C\c2cc(OC)c(OC)c(OC)c2)cc1NC(=O)[C@@H](N)CO [OMBRABULIN]	9.02	95%	24.1	16.4				IC50 (Tubulin): 14000 nM
COc1ccc(/C=C\c2cc(OC)c(OC)c(OC)c2)c(N)c1N.Cl	22.8		124	205				inhibition in vivo at 80 mg/kg (MDA-MB-231 [6]): 95%; inhibition in vivo at 80 mg/kg (MDA-MB-231 [7]): 94%; inhibition in vivo at 80 mg/kg (MDA-MB-231 [8]): 79%; IC50 (Tubulin): 2300 nM
COc1ccc2c(c1NC(=O)CN)CCC=C2c1cc(OC)c(OC)c(OC)c1	13.8				36.5	50.1		
COc1ccc(/C=C/c2cc(OC)c(OC)c(OC)c2)c(NC(=O)CN)c1.Cl		100%						GI50 [9]: 427 nM; GI50 (NCI-H460 [10]): 418 nM; GI50 [11]: 630 nM; GI50 [12]: 426 nM; GI50 (NCI-H460 [13]): 380 nM; GI50 [14]: 674 nM
COc1ccc2c(c1NC(=O)CN)CCCC=C2c1cc(OC)c(OC)c(OC)c1.Cl	203	100%	567	773				Activity (Leucine aminopeptidase [15]): 0.12 µM/min
COc1ccc(/C=C\c2cc(OC)c(OC)c(OC)c2)c(NC(=O)[C@@H](N)CO)c1					33.3	34.7	39.5	
COc1ccc2c(c1NC(=O)[C@@H](N)CO)CCC=C2c1cc(OC)c(OC)c(OC)c1.Cl	11600	< 10%	18600	26000				Drug metabolism (Leucine aminopeptidase [2]): < 10%
COc1ccc2c(c1N)CCCC=C2c1cc(OC)c(OC)c(OC)c1					1.85	2.26	0.137	inhibition (Tubulin (Bos taurus) [16]): 82%; IC50 (Tubulin): 1300 nM
COc1ccc(/C=C\c2cc(OC)c(OC)c(OC)c2)cc1O [COMBRETASTATIN A4]					5	6.02	5.06	inhibition (Tubulin (Bos taurus) [17]): 84%
COc1ccc(/C=C\c2cc(OC)c(OC)c(OC)c2)c(N)c1N								inhibition (Tubulin (Bos taurus) [17]): 55% and 46%; inhibition (Tubulin (Bos taurus) [16]): 87% and 86%; Activity (HUVEC): Active
COc1ccc2c(c1NC(=O)[C@@H](N)CO)CCCC=C2c1cc(OC)c(OC)c(OC)c1					45900	> 81300	44900	
COc1ccc2c(c1NC(=O)[C@@H](N)CO)CCC=C2c1cc(OC)c(OC)c(OC)c1					31100	40600	13700	
COc1ccc2c(c1NC(=O)CN)CCCC=C2c1cc(OC)c(OC)c(OC)c1					566	507	195	
COc1ccc2c(c1N)CCC=C2c1cc(OC)c(OC)c(OC)c1								Retention_time [18]: 12.1 min
COc1ccc(/C=C/c2cc(OC)c(OC)c(OC)c2)c(NC(=O)[C@H](N)CO)c1.Cl		90%			2240	4550	2290	
COc1ccc(/C=C\c2cc(OC)c(OC)c(OC)c2)cc1NC(=O)[C@@H](N)CO.Cl	3.96	95%	3.87	3.34				IC50 (Tubulin): 13000 nM
COc1ccc(/C=C\c2cc(OC)c(OC)c(OC)c2)c(NC(=O)[C@@H](N)CO)c1.Cl	51.6	62%	31.7	48.4				Activity (Leucine aminopeptidase [15]): 1.2 µM/min
COc1ccc(/C=C\c2cc(OC)c(OC)c(OC)c2)c(N)c1.Cl	7.35		26.3	28.5				IC50 (Tubulin): 2500 nM
COc1ccc(/C=C\c2cc(OC)c(OC)c(OC)c2)c(N)c1 [listing 1 of 2 here]								inhibition (Tubulin (Bos taurus) [17]): 55%; inhibition (Tubulin (Bos taurus) [16]): 88% and 75%
COc1ccc(/C=C\c2cc(OC)c(OC)c(OC)c2)c(NC(=O)CN)c1					53.2	43.6	32.3	
COc1ccc(/C=C\c2cc(OC)c(OC)c(OC)c2)c(N)c1 [listing 2 of 2 here]	26.6				40.1	33.1		Retention_time [18]: 31.29 min; IC50 (Tubulin): 1100 nM
COc1ccc(/C=C\c2cc(OC)c(OC)c(OC)c2)c(NC(=O)CN)c1.Cl	48.5	100%	29.2	44.7				Activity (Leucine aminopeptidase [15]): 180 µM/min
COc1ccc(/C=C\c2cc(OC)c(OC)c(OC)c2)c(NC(=O)[C@@H](N)CO)c1NC(=O)[C@@H](N)CO.Cl.Cl	> 86600	metabolite_notdetected	> 86600	> 86600				
COc1ccc(/C=C\c2cc(OC)c(OC)c(OC)c2)cc1N					4.49	3.3	4.45	
COc1ccc(/C=C\c2cc(OC)c(OC)c(OC)c2)c(NC(=O)[C@@H](N)CO)c1NC(=O)[C@@H](N)CO	25900	metabolite_notdetected	24400	33600				
